PHOSPHO1 block – blocks human PHOSPHO1 phosphatase activity; 1.1% of 290,000 active; inhibition, % at 13.3 µM; recombinant PHOSPHO1, absorbance phosphatase assay; in the data active = inhibition above about 60%
KCNK3 inh – human KCNK3 channel inhibition, primary screen; O14649; CHO-KCNK3 thallium flux, FluxOR fluorescence; stronger effect = lower value; B-score at 10 µM; 0.84% of 340,000 active; AID 602410;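 active = B-score under library mean minus 4 SD, starting fluorescence ratio at most library mean plus 5 SD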;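 also: more negative B-score means stronger inhibition of thallium flux through KCNK3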
KCNQ1 act – human KCNQ1 channel potentiation or activation | AID 2648 | B-score at 10 µM | P51787 | 0.35% of 310,000 active | CHO-K1 KCNQ1, thallium flux FluxOR fluorescence; stronger effect = higher value;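 active = fluorescence ratio B-score, a plate-corrected score, at least three library SD, with initial intensity B-score within 5 SD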
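System: Stable KCNQ1 CHO-K1 line | Incubation: 90 min dye loading and 20 min compound exposure, both at room temperature | Measure: Ratio B score | Medium: Assay buffer for compound exposure, DMSO matched across wells | Compound dosing: Single-concentration screen | Probe or stimulus: K+/Tl+ depolarizing stimulus | Measured by: Kinetic FluxOR fluorescence, 10 s baseline plus 110 s post-stimulus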
KCNQ1 inh – inhibitors of human KCNQ1 potassium channel. 1.3% of 310,000 active. P51787. AID 2642. B-score at 10 µM. CHO-K1 KCNQ1, FluxOR thallium flux fluorescence; stronger effect = higher value;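 active = compounds whose thallium flux B-score, printed positive for inhibition, exceeds three library SD while starting fluorescence stays within three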;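 also: channel opened by potassium depolarization with thallium stimulus after 20 min compound exposure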
KCNK9 block – inhibitors of human KCNK9 two-pore domain potassium channel; Q9NPC2; B-score at 10 µM; HEK293 KCNK9, FluxOR thallium flux fluorescence; stronger effect = lower value; 1.2% of 310,000 active;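 active = ratio B-score over 3 SD below the library mean, with starting fluorescence within 5 SD of its mean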;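 also: negative B-score means less thallium flux so channel inhibition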
hERG protect – shields human hERG channel from block by proarrhythmic agents; AID 1511; 0.51% of 310,000 active; activation (rescue from dofetilide block), less the hit threshold, % at 10 µM; CHO-hERG, FluxOR thallium flux, dofetilide IC70 present; Q12809;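 active = activation above the mean of controls blocked by dofetilide plus 5 SD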;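 also: thallium influx through hERG after potassium depolarization seen as dye fluorescence rise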
Target sequence (Q12809 whole entry, looked up): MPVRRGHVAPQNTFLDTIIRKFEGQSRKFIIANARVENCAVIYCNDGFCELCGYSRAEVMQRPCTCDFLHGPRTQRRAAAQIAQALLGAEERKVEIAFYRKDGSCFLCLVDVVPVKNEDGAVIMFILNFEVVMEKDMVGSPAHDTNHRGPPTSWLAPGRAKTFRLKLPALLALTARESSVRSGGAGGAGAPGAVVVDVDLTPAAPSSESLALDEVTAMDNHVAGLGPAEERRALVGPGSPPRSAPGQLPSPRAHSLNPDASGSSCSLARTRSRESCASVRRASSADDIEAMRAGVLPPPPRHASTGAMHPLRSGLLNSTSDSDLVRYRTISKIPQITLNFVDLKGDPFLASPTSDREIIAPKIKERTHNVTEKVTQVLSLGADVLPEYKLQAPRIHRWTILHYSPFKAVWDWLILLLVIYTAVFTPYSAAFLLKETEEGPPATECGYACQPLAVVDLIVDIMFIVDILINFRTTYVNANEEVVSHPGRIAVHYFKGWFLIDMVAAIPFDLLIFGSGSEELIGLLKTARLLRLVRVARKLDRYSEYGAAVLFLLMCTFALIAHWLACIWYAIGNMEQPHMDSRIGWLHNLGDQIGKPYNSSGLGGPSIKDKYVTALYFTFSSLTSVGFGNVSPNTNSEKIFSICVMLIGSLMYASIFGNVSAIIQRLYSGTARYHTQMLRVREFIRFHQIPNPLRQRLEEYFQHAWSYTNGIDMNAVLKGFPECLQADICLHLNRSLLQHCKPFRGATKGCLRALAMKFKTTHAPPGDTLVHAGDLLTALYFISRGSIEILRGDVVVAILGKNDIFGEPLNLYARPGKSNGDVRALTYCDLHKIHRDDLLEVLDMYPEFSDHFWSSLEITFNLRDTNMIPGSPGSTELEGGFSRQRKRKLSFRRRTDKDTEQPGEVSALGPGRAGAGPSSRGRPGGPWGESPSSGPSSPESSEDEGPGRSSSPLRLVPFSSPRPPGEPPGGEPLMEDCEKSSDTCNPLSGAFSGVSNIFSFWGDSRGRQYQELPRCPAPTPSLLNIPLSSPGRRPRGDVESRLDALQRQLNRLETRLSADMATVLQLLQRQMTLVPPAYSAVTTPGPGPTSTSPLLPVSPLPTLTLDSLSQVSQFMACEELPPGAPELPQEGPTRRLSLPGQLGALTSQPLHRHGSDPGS
KCNK9 block conf – human KCNK9 inhibitor confirmation; 43% of 4,900 active; shares compounds with KCNK9 block; inhibition, % at 10 µM; HEK293 KCNK9 cells, FluxOR thallium flux fluorescence;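 active = thallium signal inhibited by more than 5 SD of the compound-free buffer control wells, on both duplicate plates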;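 also: 0% = assay buffer control wells without compound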
Kir2-1 spec – tests whether KCNK9 modulators also affect mouse Kir2.1; shares compounds with KCNK9 block; Kir2.1 cells, FluxOR thallium flux fluorescence; inhibition, % at 10 µM; 4% of 4,900 active; AID 492993;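 active = thallium signal drop more than 5 SD beyond the mean of the no-compound control wells, seen in both duplicate plates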;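 also: signal is fluorescence rise after thallium addition divided by baseline fluorescence; plate controls were assay buffer only for no effect and full block by chlorpromazine control for full effect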
KCNK9 uninduced – second check of KCNK9 modulator effects in non-induced HEK293 cells; FluxOR thallium flux; 40% of 4,900 active; inhibition, % at 10 µM; shares compounds with KCNK9 block;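 active = thallium signal drop beyond 5 SD of the untreated control mean, on both duplicate plates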;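 also: plate controls were buffer only IC0 wells for no effect and SID17386958 at its maximal inhibitory level for full effect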
Starred values were filed as active, the others as inactive; i = inactive; / = no result given. This is a sample that favours compounds with a hit; in the whole collection about 4% have one here.

SMILES	PHOSPHO1 block	KCNK3 inh	KCNQ1 act	KCNQ1 inh	KCNK9 block	hERG protect	KCNK9 block conf	Kir2-1 spec	KCNK9 uninduced
CC(=O)Nc1ccc(S(=O)(=O)NCc2ccc(C(=O)N3CCOCC3)cc2)cc1	24.0	i	i	i	i	-1.9	/	/	/
COC(=O)c1cc(NC(=O)Nc2cc(OC)ccc2OC)cc(C(=O)OC)c1	-6.8	i	i	i	-10.6*	-16.2	31.0%*	i	i
CC[n+]1c(/C=C/c2ccc(N(C)C)cc2)ccc2ccccc21	-12.2	i	i	i	-11.8*	-24.9	60.0%*	85.0%*	59.5%*
C=CCN(C(=O)c1csnn1)C(C(=O)NC1CCCCC1)c1ccccc1F (configuration not stated)	27.0	i	i	i	i	-6.2	/	/	/
Cc1c(NC(=O)CSc2ncccn2)c(=O)n(-c2ccccc2)n1C	16.2	i	i	i	i	-2.5	/	/	/
Cc1ccc(NC(=O)c2cnn(-c3ccccc3)c2C)cc1	2.6	i	i	i	i	-0.8	/	/	/
OC(CNc1ccccc1)COc1ccc(OCC(O)CNc2ccccc2)cc1 (configuration not stated)	-3.5	i	i	i	i	-7.5	/	/	/
COc1cc(Cl)ccc1OCc1cc(C(=O)N2C[C@]3(C)C[C@H]2CC(C)(C)C3)no1	19.0	i	i	i	i	-11.3	i	i	i
CC(C)CCNC(=O)c1onc(CSc2ccc(Cl)cc2)c1C(=O)NCCC(C)C	30.9	i	i	i	i	-13.9	i	i	i
C=CCNC(=O)CN(c1cc(Cl)ccc1OC)S(=O)(=O)c1ccc(C)c([N+](=O)[O-])c1	-15.5	i	i	i	i	-13.1	/	/	/
Cc1cc(N2CCCCC2)n2ncc(-c3ccc(Cl)cc3)c2n1	20.9	i	i	i	-10.6*	-11.5	54.5%*	i	35.5%*
O=C(NNC(=S)Nc1cccc(C(F)(F)F)c1)c1ccc(Cl)cc1Cl	-4.9	i	i	8*	i	-6.6	i	i	i
COc1ccc(C(=O)OCc2cc3cccc(C)c3[nH]c2=O)cc1	-3.5	i	i	i	i	-4.7	/	/	/
Cc1cccc(S(=O)(=O)C(C#N)c2nc3ccccc3nc2N2CC(C)OC(C)C2)c1 (configuration not stated)	43.1	i	i	i	i	-11.7	/	/	/
COc1ccc(CN2C(=O)[C@@H]3Cc4c([nH]c5ccccc45)C(C)(C)N3C2=O)cc1	/	i	i	i	i	-4.1	/	/	/
CCc1ccc(CN(C)C(=O)CCc2nc3ccccc3n(-c3ccc(OC)cc3)c2=O)cc1	45.6	i	i	i	i	-14.8	i	i	25.0%*
COC(=O)c1ccccc1NC(=O)C1CCCN(S(=O)(=O)c2ccccc2)C1 (configuration not stated)	12.4	i	i	i	i	-8.5	i	i	i
CCCCCCC(=O)Nc1nc(C)c(-c2csc(Nc3cc(Cl)ccc3C)n2)s1	-78.8	i	i	i	i	-10.6	/	/	/
C=CCn1c(=O)c(C(=O)OCC)c(O)c2ccccc21	49.9	i	i	i	i	-6.6	/	/	/
O=c1ccc(-c2ccc(S(=O)(=O)Nc3cccc(F)c3)o2)n[nH]1	3.8	i	i	i	i	-6.6	/	/	/
Cn1nnnc1SCCNC(=O)C1CCC(=O)N(CCc2ccccc2)C1 (configuration not stated)	37.7	i	i	i	i	-3.3	/	/	/
C=CCc1ccccc1OCC(O)CN1CCN(CCN2C(=O)c3cccc4cccc(c34)C2=O)CC1 (configuration not stated)	-9.3	i	i	i	i	-31.4	i	i	i
CC(C)C(C)NC(=O)COc1ccc(-c2ccccc2)cc1 (configuration not stated)	7.4	i	i	i	-9.86*	-10.3	34.0%*	i	i
CCOC(=O)Nc1ccc(C)cc1Br	19.2	i	i	i	i	-1.2	/	/	/
COc1ccc(CN2CCCC(C(=O)c3ccc(SC)cc3)C2)cc1Cn1cccn1 (configuration not stated)	-50.2	i	i	i	i	-16.1	i	i	i
SMILES	PHOSPHO1 block	KCNK3 inh	KCNQ1 act	KCNQ1 inh	KCNK9 block	hERG protect	KCNK9 block conf	Kir2-1 spec	KCNK9 uninduced
CCCCCCN(C(=O)CCCCCN1C(=O)NC(c2cccc([N+](=O)[O-])c2)C(C(=O)OCc2ccccc2)=C1C)C(C(=O)NCCCC)c1ccc(OCC(=O)OC)c(C(=O)OC)c1 (configuration not stated)	26.5	/	i	i	i	-12.8	/	/	/
COc1ccc(N2CCCn3c2nc2c3c(=O)n(Cc3ccc(C)cc3)c(=O)n2C)c(OC)c1	32.2	i	i	i	i	-6.7	i	i	i
O=C(CCCN=C1NS(=O)(=O)c2ccccc21)OCC(=O)c1ccccc1Cl	/	i	i	i	i	-15.2	/	/	/
c1ccc(-c2nnc(-c3ccccc3)nn2)cc1	32.1	i	i	i	i	0.2	/	/	/
Cc1cc(C)cc(C(=O)NC(CC(N)=O)c2ccc(N3CCC(Br)CC3)c([N+](=O)[O-])c2)c1 (configuration not stated)	-58.1	i	i	i	i	-12.9	/	/	/
CCOC(=O)Cn1c(S(=O)(=O)Cc2cccc(F)c2)nc(-c2ccccc2)c1-c1ccccc1	-11.3	i	i	i	-11*	-6.6	49.5%*	i	30.0%*
Cc1cc(C)n(-c2nc3ccccc3nc2N2CCCCCC2)n1	-10.5	i	i	i	-9.91*	-7.2	33.0%*	i	40.0%*
CC1(C)C2CC=C(/C=N/NC(=S)NCCc3ccccc3)C1C2 (configuration not stated)	29.5	i	i	i	i	-17.7	i	i	i
COc1ccc(-n2c(C)cc(C(=O)Cn3nc(C(=O)O)c4ccccc4c3=O)c2C)cc1	-13.2	i	i	i	i	-6.9	i	i	i
Brc1ccccc1-c1csnn1	7.1	i	i	i	i	-3.7	/	/	/
CC(C)CCNC(=O)c1onc(CSc2ccccc2)c1C(=O)NCCC(C)C	/	i	i	i	i	-5.8	i	i	i
CC1=NN(c2ccc(Cl)cc2)C(=O)C1C(c1cccc(O)c1)c1c(C)[nH]n(-c2ccc(Cl)cc2)c1=O (configuration not stated)	-9.4	i	i	i	i	-3.0	i	i	i
CC(CCc1ccccc1)NC(=O)C1CCN(C(=O)c2sccc2-n2cccc2)CC1 (configuration not stated)	-11.0	i	i	i	i	-9.8	/	/	/
Clc1ccc(/C=N/NC(=Nc2ccccc2)c2ccccn2)c(Cl)c1	36.0	i	i	i	i	-7.5	i	i	i
COc1cccc(C(=O)/C=C2\NCCc3cc(OC)c(OC)cc32)c1	28.0	i	i	i	i	-16.4	/	/	/

From PubChem BioAssay
